Data set [1] deals with Gli1-mediated transcription (human full-length Gli1). The experiment in a line: Gli-Luc reporter assay in C3H10T1/2 cells transfected with Gli1. It counts as cell-based. The settings on record: for inhibition of Gli1-mediated transcription (Gli-Luc), relative potency in words: Gli1-transfected C3H10T1/2 cells, 10 µM or 20 µM, 24 h.
Data set [2] relates to medulloblastoma. The note with it: mouse model in which SuFu is inactivated; cited from earlier work.
Data set [3] concerns endogenous Gli in Rh30 cells. Kind of data set: Gli-mediated transcription reporter assay in Rh30 cells. It counts as cell-based. The method in brief:
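Rh30 cells seeded at 3×10^5 per dish in RPMI-1640 with 10% FBS (37 °C, 5% CO2); after 24 h (~70% confluence) transfected with GliLuc-BS (500 ng/mL) and pRL-CMV (2.5 ng/mL) using Fugene6. Replated into 96-well plates 6 h post-transfection; 18 h later exposed to test compound or DMSO for 24 h. Lysed cells read by dual luciferase as firefly/Renilla ratio.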
A general note: A reporter such as luciferase makes a cellular process visible.

The test system of data set [4] is medulloblastoma. The note with it: mouse model in which Ptch1 is inactivated; cited from earlier work.
In a further data set the test system is bone development. The settings on record: young mice; cited from earlier work.
For data set [5], the system named is Histone deacetylase (HDAC). Kind of data set: HDAC inhibition. It counts as biochemical. The settings on record: up to 40 µM; data not shown.
Data set [6] can be described thus: Microsomal stability assay. It counts as in vitro ADME. The settings on record: CD-1 female mouse liver microsomes, 37°C. Background: Liver microsomes are a subcellular fraction often used to study metabolism.
For data set [7], the system named is Hh signal-mediated alkaline phosphatase. The experiment in a line: Hh signal-mediated alkaline phosphatase induction in C3H10T1/2 cells. It counts as cell-based, mouse. The note with it: osteoblastic differentiation marker.
Data set [8] concerns Gli1-target genes in Rh30 cells. Kind of data set: Real-time RT-PCR of Gli1-target genes in Rh30 cells. It counts as cell-based. The settings on record: 24 h after addition. Background: Quantitative PCR measures a nucleic acid by following its amplification.

With `CN(C)c1ccccc1CN1CCCN(Cc2ccccc2N(C)C)C1c1ccncc1` [GANT61, reference compound], in data set [1] (Homo sapiens, C3H 10T1/2, 24 h, read-out: IC50, Gli-Luc signal in Gli1-transfected C3H10T1/2 cells), the IC50 is approximately 20 µM. For `COc1cc(OC)cc(C(=O)Nc2ccc(Cl)c(-c3nc4ccc(N(C)C)cc4[nH]3)c2)c1` [HhAntag], in the data set with medulloblastoma [2], the efficacy result is on record as “not to be effective”. The “Gli-Luc inhibition in Rh30 cells, in words” value (“Gli-Luc inhibition” below) in data set [3] (concentration as high as 40 µM) is on record as “almost no Gli-Luc inhibition”. Besides, the effect on medulloblastoma entry in the data set on medulloblastoma [4] was “eliminate medulloblastoma”. The “effect on bone development” value with bone development is given as “permanent defects in bone development”.

`CC(C(=O)NCCc1ccc(O)cc1)c1cccc(C(=O)c2ccccc2)c1` (stereo not shown) [compound 5]: the HDAC inhibition entry in data set [5] was “do not inhibit”. In addition, the “time to complete consumption in mouse liver microsomes” value in [6] is given as “less than 1 h”. Taken in the same sequence, the figures for `CCCN(CCc1ccc(O)cc1)C(=O)C(C)c1cccc(C(=O)c2ccccc2)c1` (stereo not shown) [compound 6] were “do not inhibit” and “less than 1 h”.

`CC(C(=O)NCCc1ccc2[nH]ccc2c1)c1cccc(C(=O)c2ccccc2)c1` (stereo not shown) [compound 20, N-(2-(1H-Indol-5-yl)ethyl)-2-(3-benzoylphenyl)propanamide]: the “inhibition of Gli1-mediated transcription (Gli-Luc), relative potency in words” value (“inhibition … relative potency in words” for short) in [1] is given as “much weaker activity than 5”.

Consider `CC(C(=O)NCc1ccc2[nH]ccc2c1)c1cccc(C(=O)c2ccccc2)c1` (stereo not shown) [compound 21, N-((1H-Indol-5-yl)methyl)-2-(3-benzoylphenyl)propanamide], for which, in data set [1], the “inhibition … relative potency in words” value is recorded as “higher activity than 20”.

Take `CC(C(=O)Nc1ccc2[nH]ccc2c1)c1cccc(C(=O)c2ccccc2)c1` (stereo not shown) [compound 22, 2-(3-Benzoylphenyl)-N-(1H-indol-5-yl)propanamide]: the “inhibition … relative potency in words” value in data set [1] is “higher activity than 20”. For `CC(C(=O)Nc1ccc2cc[nH]c2c1)c1cccc(C(=O)c2ccccc2)c1` (stereo not shown) [compound 23, 2-(3-Benzoylphenyl)-N-(1H-indol-6-yl)propanamide], in [3] (10 µM or 20 µM, 24 h), the “Gli-Luc inhibition” value is listed as “inhibition with similar or slightly weaker potency”. For the same compound, in data set [1], the “inhibition … relative potency in words” value was “best among the tested analogs”. Besides, in [6], the “stability in mouse liver microsomes, in words” value was “much more stable than 5 and 6”. The “inhibitory effect in inducing Hh signal-mediated alkaline phosphatase” value (shortened to “inhibitory effect”) in data set [7] is reported as “much smaller than that of HhAntag”. Regarding `CC(CNC(=O)Cc1ccc2[nH]ccc2c1)c1cccc(C(=O)c2ccccc2)c1` (stereo not shown) [compound 25, N-(2-(3-Benzoylphenyl)propyl)-2-(1H-indol-5-yl)acetamide], in [1], the “inhibition … relative potency in words” value is “only weak activity”. Still for that read-out and setting: the entry for `CC(CNC(=O)c1cc2ccccc2[nH]1)c1cccc(C(=O)c2ccccc2)c1` (stereo not shown) [compound 28, N-(2-(3-Benzoylphenyl)propyl)-1H-indole-2-carboxamide] is “equipotent inhibitors”; for `CC(CNC(=O)c1c[nH]c2ccccc12)c1cccc(C(=O)c2ccccc2)c1` (stereo not shown) [compound 29, N-(2-(3-Benzoylphenyl)propyl)-1H-indole-3-carboxamide] it is “equipotent inhibitors”. Same read-out and setting: the entry for `CC(CNC(=O)c1cccc2[nH]ccc12)c1cccc(C(=O)c2ccccc2)c1` (stereo not shown) [compound 30, N-(2-(3-Benzoylphenyl)propyl)-1H-indole-4-carboxamide] is “decreased the potency”; for `CC(CNC(=O)c1cccc2cc[nH]c12)c1cccc(C(=O)c2ccccc2)c1` (stereo not shown) [compound 31, N-(2-(3-Benzoylphenyl)propyl)-1H-indole-7-carboxamide] it is “decreased the potency”; for `CC(C(=O)N(C)c1ccc2cc[nH]c2c1)c1cccc(C(=O)c2ccccc2)c1` (stereo not shown) [compound 32, 2-(3-Benzoylphenyl)-N-(1H-indol-6-yl)-N-methylpropanamide] it is “Little improvement”. `CCCN(C(=O)C(C)c1cccc(C(=O)c2ccccc2)c1)c1ccc2cc[nH]c2c1` (stereo not shown) [compound 33, 2-(3-Benzoylphenyl)-N-(1H-indol-6-yl)-N-propylpropanamide]: in [3] (10 µM or 20 µM, 24 h), the “Gli-Luc inhibition” value is reported as “inhibition with similar or slightly weaker potency”. For the same compound, in [5], the HDAC inhibition entry is on record as “do not inhibit”. The “expression of Gli1-target genes in Rh30 cells (RT-PCR)” value in data set [8] was “inhibits expression of Gli1-target genes”. Moreover, the “stability in mouse liver microsomes, in words” value in data set [6] was “much more stable than 5 and 6”. Also, the “inhibitory effect” value in data set [7] is recorded as “much smaller than that of HhAntag”. `CCCC(C)(C(=O)Nc1ccc2cc[nH]c2c1)c1cccc(C(=O)c2ccccc2)c1` (stereo not shown) [compound 40, 2-(3-Benzoylphenyl)-N-(1H-indol-6-yl)-2-methylpentanamide]: in [1], the “inhibition … relative potency in words” value is recorded as “did not increase potency”. Still for that read-out and setting: with `CCCn1ccc2ccc(NC(=O)C(C)c3cccc(C(=O)c4ccccc4)c3)cc21` (stereo not shown) [compound 41, 2-(3-Benzoylphenyl)-N-(1-propyl-1H-indol-6-yl)propanamide] the entry was “did not increase potency”. On to `CCCN(C(=O)C(C)c1cccc(C(=O)c2ccccc2)c1)c1ccc2[nH]ccc2c1` (stereo not shown) [compound 42, 2-(3-Benzoylphenyl)-N-(1H-indol-5-yl)-N-propylpropanamide], for which the “Gli-Luc inhibition” value in [3] (10 µM or 20 µM, 24 h) is reported as “inhibition with similar or slightly weaker potency”. Moreover, the HDAC inhibition result in data set [5] was “do not inhibit”. In addition, in data set [7], the “inhibitory effect” value is “much smaller than that of HhAntag”. Regarding `CCCN(C(=O)C(C)c1cccc(C(=O)c2ccccc2)c1)c1cccc2[nH]ccc12` (stereo not shown) [compound 43, 2-(3-Benzoylphenyl)-N-(1H-indol-4-yl)-N-propylpropanamide], the “inhibition … relative potency in words” value in data set [1] is “equipotent to 33”. Same read-out and setting: with `CCCN(Cc1ccc2[nH]ccc2c1)C(=O)C(C)c1cccc(C(=O)c2ccccc2)c1` (stereo not shown) [compound 44, N-((1H-Indol-5-yl)methyl)-2-(3-benzoylphenyl)-N-propylpropanamide] the entry was “weaker potency than 42”.

Values taken from article PMC2952073 (Bioorganic & medicinal chemistry, 2010).
